Results as given in ChEMBL document CHEMBL3797096, “Synthesis and in vitro evaluation of (R), (S) and (R/S)-2-hexyne-1,4-diol, a natural product produced by fungus Clitocybe catinus, and related analogs as potential anticancer agents” (Bioorg Med Chem Lett, 2016).
The source made the active and inactive calls. No cut-off for these calls is given here.

Tests used:
[1] = Cytotoxicity against human Hep2 cells assessed as cell death at 100 ug/ml after 72 hrs by MTT assay; format: functional, HEp-2
Method in brief: (§1)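 Single-concentration colorimetric MTT screen of test compounds at a fixed final concentration. Incubation was 72 h, and the read-out was growth inhibition of the tumour cell lines. Values are given as means with standard deviations. Doxorubicin served as the positive control.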

[2] = Cytotoxicity against human HL60 cells assessed as cell death at 100 ug/ml after 72 hrs by MTT assay; format: functional, HL-60; method in brief: as §1
MCF7 [3] = test: Cytotoxicity against human MCF7 cells assessed as cell death at 100 ug/ml after 72 hrs by MTT assay; format: functional; method in brief: as §1
RAW264.7 = test: Cytotoxicity against mouse RAW264.7 cells at 100 ug/ml after 72 hrs by MTT assay; format: cell-based; conditions: raw264.7, 72 h
Method in brief: (§2)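 Single-concentration screen of mouse cells at 100 µg/mL final concentration. Viability read by colorimetric MTT assay after 72 h of incubation; percent growth inhibition given as means (standard deviations); doxorubicin as positive control.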

K562 [4] = test: Cytotoxicity against human K562 cells assessed as cell death at 100 ug/ml after 72 hrs by MTT assay; format: functional; method in brief: as §1
NCI-H292 [5] = test: Cytotoxicity against human NCI-H292 cells assessed as cell death at 100 ug/ml after 72 hrs by MTT assay; format: functional; method in brief: as §1
J774.A1 = test: Cytotoxicity against mouse J774.A1 cells at 100 ug/ml after 72 hrs by MTT assay; format: cell-based; conditions: j774.a1, 72 h; method in brief: as §2
NCI-H292 [6] = test: Cytotoxicity against human NCI-H292 cells after 72 hrs by MTT assay; format: functional, cell-based
Method in brief: (§3)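 Colorimetric MTT assay on human tumour cells after 72 h of incubation; values expressed as means (standard deviations), with doxorubicin as positive control.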

MCF7 [7] = test: Cytotoxicity against human MCF7 cells after 72 hrs by MTT assay; format: functional, cell-based; method in brief: as §3
K562 [8] = test: Cytotoxicity against human K562 cells after 72 hrs by MTT assay; format: functional, cell-based; method in brief: as §3
HL-60 = test: Cytotoxicity against human HL60 cells after 72 hrs by MTT assay; format: functional, cell-based; method in brief: as §3
HEp-2 = test: Cytotoxicity against human Hep2 cells after 72 hrs by MTT assay; format: functional, cell-based; method in brief: as §3

Structure (SMILES) | Activity [1] [%] | Activity [2] [%] | Activity (MCF7 [3]) [%] | Activity (RAW264.7) [%] | Activity (K562 [4]) [%] | Activity (NCI-H292 [5]) [%] | Activity (J774.A1) [%] | TGI (NCI-H292 [6]) | TGI (MCF7 [7]) | TGI (K562 [8]) | TGI (HL-60) | TGI (HEp-2)
CC(O)CC#CCO (stereo unspecified) | 14.8 | 11 | 0 | 8.5 | 0 | 20.2 | 60.8 |  |  |  |  | 
CCCCCC(O)C#CCO (stereo unspecified) | 100 | 100 | 100 | 100 | 100 | 100 | 100 | Active | Active | Active | Active | Active
CC(C)C(O)C#CC(C)(C)O (stereo unspecified) | 0 | 7.3 | 40.7 | 0 | 9.7 | 21.5 | 55.3 |  |  |  |  | 
CC(O)C#CCCO (stereo unspecified) | 2.2 | 0 | 17.8 | 9.4 | 25.1 | 0.3 | 16.5 |  |  |  |  | 
CC(O)C#CC(O)(c1ccccc1)c1ccccc1 (stereo unspecified) | 84 | 96.1 | 27.3 | 95 | 80 | 91 | 93.1 |  |  |  |  | 
CC(O)CC#CCCO (stereo unspecified) | 84.1 | 9.6 | 69.5 | 19.3 | 0 | 71.5 | 15.7 |  |  |  |  | 
OCC#CC(O)c1ccccc1 (stereo unspecified) | 28.1 | 29.5 | 68.1 | 16 | 3.8 | 86.9 | 17.1 |  |  |  |  | 
CC(O)C#CCO (stereo unspecified) | 100 | 100 | 100 | 100 | 100 | 100 | 100 | Active | Active | Active | Active | Active
CC(C)C(O)C#CCCO (stereo unspecified) | 85.7 | 0 | 54.1 | 17.8 | 0 | 49.9 | 30.4 |  |  |  |  | 
CCC(C)(O)C#CCO (stereo unspecified) | 0 | 13.3 | 27.2 | 0 | 16 | 5 | 61.2 |  |  |  |  | 
CC(C)C(O)C#CCO (stereo unspecified) | 42.7 | 0 | 28.7 | 17.8 | 20.9 | 69.8 | 2 |  |  |  |  | 
CCC(O)C#CCCO (stereo unspecified) | 12.9 | 5.1 | 34.3 | 6.1 | 0 | 15.5 | 42.6 |  |  |  |  | 
CC(O)C#CC1(O)CCCCC1 (stereo unspecified) | 9.3 | 8.9 | 40.8 | 4.2 | 16.7 | 6.6 | 57.5 |  |  |  |  | 
CC[C@H](O)C#CCO | 31.3 | 1.4 | 51.6 | 19.5 | 27 | 85 | 1.7 |  |  |  |  | 
CCC(O)C#CCO (stereo unspecified) | 100 | 100 | 100 | 100 | 100 | 100 | 100 | Active | Active | Active | Active | Active
CC[C@@H](O)C#CCO | 38.8 | 12.1 | 52.5 | 9.6 | 40.9 | 55.7 | 0.2 |  |  |  |  | 
COc1cccc2c1C(=O)c1c(O)c3c(c(O)c1C2=O)C[C@@](O)(C(=O)CO)C[C@@H]3O[C@H]1C[C@H](N)[C@H](O)[C@H](C)O1 [DOXORUBICIN] | 79.4 | 92.9 | 74.8 | 96.5 | 91.7 | 94.1 | 96 |  |  |  |  | 
CCCC(O)C#CCO (stereo unspecified) | 100 | 100 | 100 | 100 | 100 | 100 | 100 | Active | Active | Active | Active | Active
